Tn7 DDE FP: DD(E)-Tn7 binding inhibition, primary FP screen | P02675 | 370,000 tested, 0.13% active | AID 720508 | FP displacement of FITC-Tn7 peptide from fibrin DD(E); 0% = median of compound wells per plate | inhibition, % at 8.3 µM;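 active = inhibition above the mean of compounds falling within the control limits plus 3 SD of them, cut at about 14% in these data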
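Assay system: Fibrin-DD(E) protein isolated from polymerized human fibrin clots; read-out basis: percent inhibition; medium: Tris/NaCl/CaCl2 buffer, pH 7.8; signal: FP measurement; incubation: 10 min plus 3 h, room temperature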
proKLK7 act: activators of human kallikrein-7 zymogen | P49862 | purified proKLK7, EDANS-DABCYL substrate fluorescence; 100% is mature enzyme control, 0% vehicle | activation, % at 7 µM | 370,000 tested, 0.9% active | AID 652039;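 active = activation above the mean of all tested compounds plus 3 SD, computed per campaign excluding outliers beyond control limits, cut at about 13% in these data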
PLCb3 inh: inhibitors of human phospholipase C beta3; Purified PLC-beta3, fluorogenic substrate, fluorescence; 370,000 tested, 0.18% active; inhibition, % at 12.2 µM; AID 720704; in the data active = inhibition above about 11%
DDE Tn6 FP inh: disrupts Tn6 cyclic peptide binding to fibrin D-Dimer-E complex; P02675; Fibrin DD(E) TRITC-Tn6 fluorescence polarization displacement; inhibition, % at 8.3 µM; 370,000 tested, 0.21% active; AID 720509;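 active = inhibition above a per-campaign cutoff: mean of compounds within control limits plus 3 SD, cut at about 15% in these data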
NRP1-CendR mod: alters CendR peptide binding to human NRP-1; FAM-RPARPAR peptide binding to NRP-1, fluorescence polarization; inhibition, % at 25 µM; 360,000 tested, 0.85% active;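 active = inhibition or corrected inhibition above about 18%, plus a signal ratio from 0.5 to 1.5, limit read from the data, passing the limit was not always enough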
PLCg1 inh: blocks human PLC-gamma1 enzyme activity | purified PLC-gamma1, fluorogenic substrate, fluorescence | inhibition, % at 12.2 µM | 370,000 tested, 0.84% active | AID 720700; in the data active = inhibition above about 9.5%
Of the large screens only hits and unclear results are named; the others gave an inactive call. An excerpt weighted towards active compounds, which were near 3% of everything screened.

CC(=O)N1c2ccc(S(=O)(=O)N3CCC(C(=O)Nc4cccc(C)c4)CC3)cc2CC1C (stereo unspecified)	NRP1-CendR mod 31.3
CCOC(=O)C1=CCN(S(=O)(=O)c2ccccc2Br)C1c1ccccc1 (stereo unspecified)	NRP1-CendR mod 25
O=S1(=O)c2ccc(Br)cc2OC[C@@H](Cc2ccccc2)N1Cc1cn(Cc2ccc(C(F)(F)F)cc2)nn1	none (no result: NRP1-CendR mod)
C=CCN1C(=O)[C@H](CC(=O)NCc2ccc(OC)c(OC)c2)[C@@]2(C(=O)OCC)CCCC=C12	none (no result: NRP1-CendR mod)
Cc1ccnc(SCc2cc(=O)c(OC(=O)c3ccc(C#N)cc3)co2)n1	none (no result: proKLK7 act, NRP1-CendR mod)
CCOc1ccccc1NC(=O)CSc1nc(=O)n(Cc2ccccn2)c2c1CCC2	none
COCC1CCN(C(=O)c2ccc(OC3CCN(Cc4ccccn4)CC3)cc2)C1 (stereo unspecified)	none
CCOC(=O)CCC(NC(=O)CCCC(=O)NC(CCC(=O)OCC)C(=O)OCC)C(=O)OCC (stereo unspecified)	NRP1-CendR mod 22.2
CN(C)CCN1CCN(C2CN(Cc3ccc([N+](=O)[O-])cc3)S(=O)(=O)C2)CC1 (stereo unspecified)	NRP1-CendR mod 22
COc1ccc(S(=O)(=O)N2CCCCC2c2cc(C(=O)Nc3ccc(OC)cc3C)no2)cc1 (stereo unspecified)	NRP1-CendR mod 45
Cc1ccc2[nH]c3ccccc3c(=O)c2c1	proKLK7 act 19
c1ccc(CSc2nnc(-c3ccncc3)o2)cc1	NRP1-CendR mod 26
CCNC(=O)N(C(=O)NCC)n1c(C)nnc1C	proKLK7 act 15.7
Cc1ccc(S(=O)(=O)N(C)c2ccc(OCC(=O)Nc3nc4ccccc4s3)cc2)cc1	NRP1-CendR mod 25.3
COc1ccc(C2CC(C(F)(F)F)n3nc(C(=O)O)c(Cl)c3N2)cc1OC (stereo unspecified)	NRP1-CendR mod 35
S=C(Nc1ccc(Cl)cc1)OC1CCC12CCC(c1ccccc1)CC2 (stereo unspecified)	none (no result: NRP1-CendR mod)
COc1ccc(C2C(C(=O)N3CCN(C=O)CC3)CC(=O)N2c2ccc(OC)cc2)cc1 (stereo unspecified)	none (no result: NRP1-CendR mod)
CC(C)(C)c1ccc(SCCc2cccnc2)cc1	NRP1-CendR mod 31
CCOC(=O)[C@@]12CCCC=C1N(CCc1ccc(Cl)cc1)C(=O)[C@H]2CC(=O)N1CCCC1	none (no result: NRP1-CendR mod)
CCOC(=O)C1CCCCN1C(=O)[C@@H]1CC=C[C@@H]2CCN(c3ccccc3)C(=O)[C@@H]21 (stereo partly specified)	none (no result: proKLK7 act, NRP1-CendR mod)
Cc1c(NC(=O)c2cnn3c(C(F)(F)F)cc(-c4ccco4)nc23)c(=O)n(-c2ccccc2)n1C	NRP1-CendR mod 23
Cn1nccc1C(=O)N1CCN(C23CC4CC(CC(C4)C2)C3)CC1	NRP1-CendR mod 31
O=C(NNC(=O)C1CCN(Cc2ccccc2)CC1)c1cccc(Cl)c1	NRP1-CendR mod 23
NS(=O)(=O)c1cc(C(=O)OCC(=O)Nc2ccc(Cl)cc2[N+](=O)[O-])ccc1Cl	none
C[C@@H]1COc2cc(Br)ccc2S(=O)(=O)N1Cc1cn(CC2CCCCC2)nn1	none (no result: NRP1-CendR mod)
COc1cc(C(=O)Nc2ccccc2N2CCOCC2)ccc1OCc1c(C)noc1C	NRP1-CendR mod 27.2
CNC(=O)c1ccccc1Sc1ccccc1C#N	NRP1-CendR mod 32
CCOC(=O)CC(=O)Nc1ncnc2c1C(c1ccccc1)c1c(ccc3ccccc13)O2 (stereo unspecified)	NRP1-CendR mod 23.7
O=C(NCCCn1ccnc1)c1nn2c(C(F)(F)F)cc(-c3ccc(Br)cc3)nc2c1Cl	NRP1-CendR mod 29.7
COc1ccc(-c2csc3ncnc(N4CCN(c5ccccc5O)CC4)c23)cc1	none (no result: Tn7 DDE FP, proKLK7 act, PLCb3 inh, DDE Tn6 FP inh, PLCg1 inh)
C#CCNC(=O)C1=C[C@@H](C2CCCCC2)C[C@@H](OCc2ccc(CO)cc2)O1	NRP1-CendR mod 28
COc1ccc(C(=O)NC(=O)Nc2ncccc2C)cc1	NRP1-CendR mod 31.2
CC(=O)N/N=C/c1cc([N+](=O)[O-])ccc1OCCOc1ccccc1	none
COc1ccc(S[C@]2(C(=O)N3CCCC3)CC(=O)N(C(=O)/C=C/c3ccccc3)[C@@H]2c2ccc(OC)cc2)cc1	none (no result: NRP1-CendR mod)
CC(C)(C)N(Cc1cn(Cc2ccccc2)nn1)S(=O)(=O)c1ccc(N2CCCC2)cc1Br	none (no result: NRP1-CendR mod)
Cc1nc(-c2ccccc2)sc1C(=O)CSc1ccccc1	NRP1-CendR mod 28
C#CCN1CC(N(C)CCOC(=O)c2cccs2)CS1(=O)=O (stereo unspecified)	none (no result: NRP1-CendR mod)
CC(C)Oc1cccc(-c2n[nH]c(=S)n2N=Cc2cccc([N+](=O)[O-])c2)c1	none (no result: NRP1-CendR mod)
Cc1cccc(NC(=S)N/N=C/c2ccc(Cl)c([N+](=O)[O-])c2)c1	NRP1-CendR mod 27
Cc1cccc(C(O)c2ncc(-c3ccccc3F)[nH]2)c1C (stereo unspecified)	NRP1-CendR mod 30
CC(=O)Nn1cnc2c(c1=O)C1(CCCC1)Cc1ccccc1-2	none
COc1ccc(CN2C(=O)CCCC2(C)c2nnnn2-c2c(C)cccc2C)cc1OC (stereo unspecified)	none (no result: NRP1-CendR mod)
CCOCCCn1c(=N)c(C(=O)NCc2ccc3c(c2)OCO3)cc2c(=O)n3ccccc3nc21	none (no result: NRP1-CendR mod)
C[C@H](NC(=O)c1[nH]cnc1C(=O)Nc1ccccc1)c1ccccc1	NRP1-CendR mod 26
Cc1ccc(CN2CCCCC(NC(=O)c3ccccc3C)C2=O)cc1 (stereo unspecified)	none (no result: NRP1-CendR mod)
CCOC(=O)[C@H]1[C@H]2COc3cc(OC)ccc3[C@@H]2N2C(=O)N(c3cccc(F)c3)C(=O)[C@@]12C	none
COc1ccc(CNC(=O)c2cccc(S(=O)(=O)N3CCCCC3)c2)cc1OC	none
COC(=O)CCCc1nc2ccccc2s1	none
CCCc1cc(=O)oc2cc(C)c(CN3CCCC3)c(O)c12	none
CNC[C@H](O)c1ccc(O)c(O)c1	none
O=C(CN1CCN(S(=O)(=O)c2ccc(F)cc2)CC1)Nc1ccccc1C(=O)NC1CC1	NRP1-CendR mod 26
